The text below walks through data of paper PMC2912410 (Bioconjugate chemistry, 2010).

The target in one experiment is P2Y1 receptor. The conditions noted are these: competitive antagonist of the P2Y1 receptor; cited from earlier work.
A further experiment addresses hP2Y1 receptor (Homo sapiens, UniProt P47900). Nature of the experiment: [125I]MRS2500 radioligand binding at hP2Y1 receptor in Sf9 insect cell membranes. To be noted: for binding to the P2Y1 receptor (in words): [125I]MRS2500 binding; for fold weaker in binding than shortest homologue 20: comparison of Ki values.
The next experiment relates to human platelets. Nature of the experiment: ADP-induced aggregation of human washed platelets. In kind it is cell-based. The conditions noted are these: 1 μM, ADP 5 μM. The method in brief:
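Washed human platelets: donor blood spun 175×g, 15 min, 37 °C; platelet-rich plasma spun 1570×g, 15 min; pellet washed twice in Tyrode's (pH 7.3, 0.35% human serum albumin); resuspended 3×10^5/μL with 0.02 U/mL apyrase, kept at 37 °C. Extent measured as maximum curve height above baseline.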

Entries after “also recorded” stand apart in the source; their conditions may differ.

hP2Y1 receptor, sequence (P47900 whole entry): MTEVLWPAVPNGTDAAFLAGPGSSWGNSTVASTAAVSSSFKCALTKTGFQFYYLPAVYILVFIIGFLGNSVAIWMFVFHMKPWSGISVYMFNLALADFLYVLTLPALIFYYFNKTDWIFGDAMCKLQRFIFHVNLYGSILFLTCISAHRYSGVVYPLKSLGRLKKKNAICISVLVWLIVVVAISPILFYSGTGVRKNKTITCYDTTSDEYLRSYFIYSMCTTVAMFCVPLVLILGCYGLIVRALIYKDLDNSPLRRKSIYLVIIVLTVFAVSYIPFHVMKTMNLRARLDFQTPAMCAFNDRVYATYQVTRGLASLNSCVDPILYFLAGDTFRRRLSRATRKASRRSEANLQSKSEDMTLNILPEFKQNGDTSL

On to `CNc1ncnc2c1ncn2[C@H]1C[C@H](OP(=O)(O)O)[C@@H](COP(=O)(O)O)O1` [Compound 1, N^6-methyl-2′-deoxyadenosine-3′,5′-bisphosphate], for which the Kb on P2Y1 receptor was 102 nM.

In the case of `CNc1nc(C#CCCCC(=O)NCCNC(=O)CCCCCNC(=O)CCCCC2SCC3NC(=O)NC32)nc2c1ncn2[C@H]1C[C@H](OP(=O)(O)O)[C@]2(COP(=O)(O)O)C[C@H]12` (stereo partly drawn) [Compound 18, (1'R,2'S,4'S,5'S)-4-{2-[6-(6-Oxo-6-(2-(6-(5-(2-oxohexahydro-1H-thieno[3,4-d]imidazol-4-yl)pentanamido)hexanamido)ethylamino)hex-1-ynyl)]-6-methylaminopurin-9-yl}-1-[(phosphato)-methyl]-2-(phosphato)-bicyclo[3.1.0]hexane], on hP2Y1 receptor, the “binding to the P2Y1 receptor (in words)” value was “more potent in binding than the shorter analogue 17”.

In the case of `CNc1nc(I)nc2c1ncn2[C@H]1C[C@H](OP(=O)(O)O)[C@]2(COP(=O)(O)O)C[C@H]12` [Compound 2, (1′R,2′S,4′S,5′S)-4-(2-iodo-6-methylamino-purin-9-yl)-1-[(phosphato)-methyl]-2-(phosphato)-bicyclo[3.1.0]hexane], the “inhibition of platelet aggregation (in words)” value in the experiment on human platelets is reported as “completely inhibited aggregation”.

With `CNc1nc(C#CCCCCc2cn(CCNC(C)=O)nn2)nc2c1ncn2[C@H]1C[C@H](OP(=O)(O)O)[C@]2(COP(=O)(O)O)C[C@H]12` [Compound 22, (1'R,2'S,4'S,5'S)-4-{2-[(6-(2-Acetamidoethyl)-1H-1,2,3-triazol-4-yl)-hex-1-yn-1-yl]-6-methylaminopurin-9-yl}-1-[(phosphato)-methyl]-2-(phosphato)-bicyclo[3.1.0]hexane], the “fold weaker in binding than shortest homologue 20” value at hP2Y1 receptor is 20 – 30 fold.

Consider “(1'R,2'S,4'S,5'S)-4-{2-[(6-(6-Oxo-6-(2-(5-(2-oxohexahydro-1H-thieno[3,4-d]imidazol-4-yl)pentanamido)ethylamino)hex-1-ynyl)-1-propynyl]-6-methylaminopurin-9-yl}-1-[(phosphato)-methyl]-2-(phosphato)-bicyclo[3.1.0]hexane [Compound 17]”, for which, at hP2Y1 receptor, the “binding to the P2Y1 receptor (in words)” value is reported as “weak in binding”.

“(1'R,2'S,4'S,5'S)-4-{2-[(6-(6-(4-(Fluorosulfonyl)phenethylamino)-6-oxohex-1-ynyl)]-6-methylaminopurin-9-yl}-1-[(phosphato)-methyl]-2-(phosphato)-bicyclo[3.1.0]hexane [Compound 19]”: at hP2Y1 receptor, the “binding to the P2Y1 receptor (in words)” value was “not appreciably potent; also recorded: weak in binding”.

Turning to `CNc1nc(C#CCCCCCc2cn(CCNC(C)=O)nn2)nc2c1ncn2[C@H]1C[C@H](OP(=O)(O)O)[C@]2(COP(=O)(O)O)C[C@H]12` [Compound 23, (1'R,2'S,4'S,5'S)-4-{2-[(7-(2-Acetamidoethyl)-1H-1,2,3-triazol-4-yl)-hept-1-yn-1-yl]-6-methylaminopurin-9-yl}-1-[(phosphato)-methyl]-2-(phosphato)-bicyclo[3.1.0]hexane], at hP2Y1 receptor, the “fold weaker in binding than shortest homologue 20” value is on record as 20 – 30 fold.

The term Kb denotes the affinity of an antagonist, worked out from how it opposes an agonist.
